Test results published in ChEMBL document CHEMBL4196161, “Lead Optimization of 5-Aryl Benzimidazolone- and Oxindole-Based AMPA Receptor Modulators Selective for TARP γ-8” (ACS Med Chem Lett, 2018).
≈ marks a conversion by molar mass, not a printed value.

Key:
GRIA1/CACNG2 = GRIA1/CACNG2 (Homo sapiens, UniProt P42261+Q9Y698); assay: Modulation of recombinant human GluA1 flop isoform/TARPgamma2 expressed in HEK293F cells assessed as blockade of glutamate-induced calcium flux by calcium 5/6 dye based FLIPR assay; assay type: cell-based
Chain of GRIA1/CACNG2 (P42261 whole entry, canonical isoform): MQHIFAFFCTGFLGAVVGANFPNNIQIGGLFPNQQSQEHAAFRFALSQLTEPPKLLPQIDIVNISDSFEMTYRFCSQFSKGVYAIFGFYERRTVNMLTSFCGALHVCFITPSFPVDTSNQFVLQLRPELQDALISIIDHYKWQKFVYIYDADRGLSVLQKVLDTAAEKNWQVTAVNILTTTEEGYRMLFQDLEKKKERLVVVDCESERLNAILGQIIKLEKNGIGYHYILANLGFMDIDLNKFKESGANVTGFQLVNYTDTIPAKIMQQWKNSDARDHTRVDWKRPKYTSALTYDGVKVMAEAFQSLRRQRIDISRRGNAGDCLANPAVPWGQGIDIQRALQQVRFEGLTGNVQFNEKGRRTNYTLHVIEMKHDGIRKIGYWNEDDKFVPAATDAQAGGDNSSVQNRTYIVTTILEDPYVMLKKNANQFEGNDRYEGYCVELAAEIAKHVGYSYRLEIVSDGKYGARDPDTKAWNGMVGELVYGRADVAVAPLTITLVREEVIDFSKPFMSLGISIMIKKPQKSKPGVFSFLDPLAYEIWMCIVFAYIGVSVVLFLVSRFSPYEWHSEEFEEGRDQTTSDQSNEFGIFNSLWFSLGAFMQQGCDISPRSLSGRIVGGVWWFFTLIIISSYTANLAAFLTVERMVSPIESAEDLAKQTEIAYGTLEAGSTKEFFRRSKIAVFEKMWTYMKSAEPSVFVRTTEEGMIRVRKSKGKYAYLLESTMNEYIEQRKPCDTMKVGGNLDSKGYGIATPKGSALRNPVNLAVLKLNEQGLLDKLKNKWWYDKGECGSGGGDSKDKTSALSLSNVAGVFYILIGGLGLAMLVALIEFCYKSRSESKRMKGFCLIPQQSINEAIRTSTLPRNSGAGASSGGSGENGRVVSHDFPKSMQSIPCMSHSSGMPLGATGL
Chain of GRIA1/CACNG2 (Q9Y698 whole entry, canonical isoform): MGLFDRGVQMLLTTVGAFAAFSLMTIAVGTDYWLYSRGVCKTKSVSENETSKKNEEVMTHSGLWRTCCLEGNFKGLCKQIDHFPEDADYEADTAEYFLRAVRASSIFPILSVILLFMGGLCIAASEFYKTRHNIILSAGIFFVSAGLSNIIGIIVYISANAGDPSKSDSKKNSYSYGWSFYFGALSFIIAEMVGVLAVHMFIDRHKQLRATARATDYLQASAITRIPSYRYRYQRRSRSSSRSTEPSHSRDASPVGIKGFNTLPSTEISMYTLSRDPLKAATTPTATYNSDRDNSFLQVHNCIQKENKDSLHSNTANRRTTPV
Outline: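 HEK-293 cells transiently expressing human GluA1o cotransfected with γ-2; FLIPR calcium-flux read-out; pIC50 reported; n = 1, run in triplicate.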

GRIA1/CACNG8 = GRIA1/CACNG8 (Homo sapiens, UniProt P42261+Q8WXS5); assay: Modulation of recombinant human GluA1 flop isoform/TARPgamma8 expressed in HEK293F cells assessed as blockade of glutamate-induced calcium flux by calcium 5/6 dye based FLIPR assay; assay type: cell-based
Chain of GRIA1/CACNG8 (P42261 whole entry, the tested form may be a part, canonical isoform): as the sequence (P42261 whole entry, canonical isoform) above
Chain of GRIA1/CACNG8 (Q8WXS5 whole entry, the tested form may be a part, canonical isoform): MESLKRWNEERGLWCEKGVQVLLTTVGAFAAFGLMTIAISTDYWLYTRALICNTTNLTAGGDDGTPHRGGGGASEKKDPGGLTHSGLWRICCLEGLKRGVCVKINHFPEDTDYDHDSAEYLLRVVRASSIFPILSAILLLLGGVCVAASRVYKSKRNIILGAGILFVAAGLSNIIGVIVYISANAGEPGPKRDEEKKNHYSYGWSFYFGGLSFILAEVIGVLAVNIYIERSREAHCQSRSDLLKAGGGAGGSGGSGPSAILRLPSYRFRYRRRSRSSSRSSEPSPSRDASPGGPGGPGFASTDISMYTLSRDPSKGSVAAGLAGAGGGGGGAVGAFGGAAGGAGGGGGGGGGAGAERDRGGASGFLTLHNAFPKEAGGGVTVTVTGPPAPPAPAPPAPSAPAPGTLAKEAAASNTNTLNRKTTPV
Outline: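 HEK-293 cells expressing a human GluA1o-γ-8 fusion construct; FLIPR calcium-flux read-out; pIC50 reported as mean and standard deviation of at least three assays run in triplicate.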

[1] = Hepatic extraction ratio in rat liver microsomes at 1 uM measured after 60 mins in presence of NADPH by LC-MS/MS analysis; assay type: ADME, microsome; details: read-out: ERH
Outline: (§1)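 Human or rat liver microsomal stability at 1 μM; results expressed as extraction ratio, i.e. predicted hepatic clearance divided by species-specific hepatic blood flow.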

[2] = Thermodynamic solubility of the compound in simulated gastric fluid at pH 1.6 incubated under stirred condition for 3 days; assay type: physicochemical; details: read-out: Therm_solubility
Outline: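 Thermodynamic solubility (μM) determined in simulated gastric fluid at pH 1.6 and in fasted state simulated intestinal fluid at pH 6.5.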

[3] = Thermodynamic solubility of the compound in fasted state simulated intestinal fluid at pH 6.5 incubated under stirred condition for 3 days; details: read-out: Therm_solubility
[4] = Apparent permeability across apical to basolateral side in MDCK-MDR1 cells at 5 uM measured after 60 mins by LC-MS/MS analysis; assay type: ADME, cell-based, Canis lupus familiaris; details: dog
Outline: (§2)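 Bidirectional apparent permeability measured in Madin–Darby canine kidney cells transfected with the MDR1 (P-gp) gene; Papp reported in ×10–6 cm/s.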

[5] = Hepatic extraction ratio in human liver microsomes at 1 uM measured after 60 mins in presence of NADPH by LC-MS/MS analysis; assay type: ADME, microsome; details: read-out: ERH; outline: as §1
[6] = Apparent permeability across basolateral to apical side in MDCK-MDR1 cells at 5 uM measured after 60 mins by LC-MS/MS analysis; assay type: ADME, cell-based, Canis lupus familiaris; details: dog; outline: as §2
[7] = Oral bioavailability in Sprague-Dawley rat at 5 mg/kg administered as single dose by LC-MS/MS analysis; assay type: ADME, organism-based; details: in vivo
Outline: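 Sprague–Dawley rats (n = 3/group) given compound as a solution in 20% HP-β-CD, 1 mg/kg i.v. and 5 mg/kg p.o.; plasma pharmacokinetics derived from these arms.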

[8] = Ratio of unbound brain to plasma concentration in Sprague-Dawley rat at 1 mg/kg, iv or 5 mg/kg, po administered as single dose by LC-MS/MS analysis; assay type: ADME, organism-based; details: brain and plasma, read-out: K(p,uu,brain)
[9] = Clearance in Sprague-Dawley rat at 1 mg/kg, iv administered as single dose by LC-MS/MS analysis; assay type: ADME, organism-based; details: in vivo
Outline: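 Single 1 mg/kg i.v. dose as a solution to Sprague–Dawley rats (n = 3/group); vehicle 20% HP-β-CD in one study series, 1:1 PEG400/H2O in the other; plasma PK parameters derived.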

[10] = Protein binding in human plasma assessed as unbound fraction at 1 uM measured after 6 hrs by equilibrium dialysis method; assay type: ADME, cell-free
Outline: (§3)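 Human or rat plasma protein binding at 1 μM compound, expressed as fraction unbound (fub).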

[11] = Protein binding in rat plasma assessed as unbound fraction at 1 uM measured after 6 hrs by equilibrium dialysis method; assay type: ADME, cell-free; outline: as §3

Row | Compound | IC50 (GRIA1/CACNG2) | IC50 (GRIA1/CACNG8) | hepatic extraction ratio at 1 h, 1 µM [1] | solubility thermodynamic at 72 h [2] | solubility thermodynamic at 72 h [3] | Papp A→B at 1 h, 5 µM [4] | hepatic extraction ratio at 1 h, 1 µM [5] | Papp B→A at 1 h, 5 µM [6] | bioavailability [7] | Kp uu [8] | clearance [9] | fraction unbound at 6 h, 1 µM [10] | fraction unbound at 6 h, 1 µM [11]
1 | Cc1ccccc1-c1ccc2c(c1)CC(=O)N2 | > 10000 nM | 2510 nM | – | – | – | – | – | – | – | – | – | – | –
2 | O=c1[nH]c2ccc(-c3c(Cl)cccc3OC(F)(F)F)cc2o1 | – | 2510 nM | – | – | – | – | – | – | – | – | – | – | –
3 | N#CCc1cccc(Cl)c1-c1ccc2[nH]c(=O)[nH]c2c1 | > 10000 nM | 10 nM | 0.6 | 26 µM (≈ 7.38 µg/mL) | 230 µM (≈ 65.3 µg/mL) | 6.6 ×10⁻⁶ cm/s | < 0.3 | 70 ×10⁻⁶ cm/s | – | – | – | – | –
4 | Cc1cccc(C)c1-c1ccc2[nH]c(=O)[nH]c2c1 | > 10000 nM | – | 0.5 | 5 µM (≈ 1.19 µg/mL) | 276 µM (≈ 65.8 µg/mL) | 42 ×10⁻⁶ cm/s | 0.3 | 34 ×10⁻⁶ cm/s | 68% | 0.3 | 9 mL/min/kg | – | –
5 | Cc1cccc(C)c1-c1ccc2c(c1)CC(=O)N2 | > 10000 nM | – | – | – | – | – | – | – | – | – | – | – | –
6 | O=c1[nH]c2ccc(-c3c(Cl)cccc3Cl)cc2[nH]1 | > 10000 nM | 50.1 nM | 0.3 | < 4 µM | 69 µM (≈ 19.3 µg/mL) | 26 ×10⁻⁶ cm/s | < 0.3 | 49 ×10⁻⁶ cm/s | – | – | – | 0.5 | 0.6
7 | O=C1Cc2cc(-c3c(Cl)cccc3OC(F)(F)F)cc(F)c2N1 | – | 2.51 nM | – | – | – | – | – | – | – | – | – | – | –
8 | COc1cccc(Cl)c1-c1ccc2[nH]c(=O)[nH]c2c1 | > 10000 nM | 126 nM | 0.6 | 19 µM (≈ 5.22 µg/mL) | 142 µM (≈ 39 µg/mL) | 26 ×10⁻⁶ cm/s | 0.3 | 50 ×10⁻⁶ cm/s | – | – | – | – | –
9 | N#Cc1cccc(Cl)c1-c1ccc2[nH]c(=O)[nH]c2c1 | > 10000 nM | 251 nM | < 0.2 | < 4 µM | 5 µM (≈ 1.35 µg/mL) | 14 ×10⁻⁶ cm/s | < 0.3 | 70 ×10⁻⁶ cm/s | – | – | – | – | –
10 | Cc1cccc(Cl)c1-c1ccc2[nH]c(=O)[nH]c2c1 | > 10000 nM | 50.1 nM | 0.6 | < 4 µM | 146 µM (≈ 37.8 µg/mL) | 25 ×10⁻⁶ cm/s | < 0.3 | 32 ×10⁻⁶ cm/s | – | – | – | 0.9 | –
11 | O=c1[nH]c2ccc(-c3c(Cl)cncc3Cl)cc2[nH]1 | > 10000 nM | 251 nM | < 0.2 | 42 µM (≈ 11.8 µg/mL) | 52 µM (≈ 14.6 µg/mL) | 16 ×10⁻⁶ cm/s | < 0.3 | 83 ×10⁻⁶ cm/s | – | – | – | – | –
